In ChEMBL document CHEMBL4339195, “Di-aryl Sulfonamide Motif Adds π-Stacking Bulk in Negative Allosteric Modulators of the NMDA Receptor” (ACS Med Chem Lett, 2019):
The source made the active and inactive calls. The rule behind the calls is not given here.

Columns and labels:
[1] = biological target: Ionotropic glutamate receptor NMDA 1/2D (Rattus norvegicus, UniProt P35439+Q62645); experiment: Negative allosteric modulation of recombinant rat GluN1/GluN2D expressed in Xenopus laevis oocytes assessed as inhibition of glutamate/glycine-induced current response at -40 mV holding potential by two-electrode voltage clamp method; format: cell-based
Procedure, shortened: (§1)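 Oocytes recorded while the drug is co-applied with a maximally effective 100 µM glutamate plus 30 µM glycine. Response is expressed as percent of the glutamate/glycine control. IC50 comes from a Hill fit to the average composite concentration-response curve. 8-16 oocytes from 2-3 frogs per compound and receptor.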

[2] = biological target: Glutamate NMDA receptor; Grin1/Grin2c (Rattus norvegicus, UniProt P35439+Q00961); experiment: Negative allosteric modulation of recombinant rat GluN1/GluN2C expressed in Xenopus laevis oocytes assessed as inhibition of glutamate/glycine-induced current response at -40 mV holding potential by two-electrode voltage clamp method; format: cell-based; procedure, shortened: as §1
[3] = biological target: Glutamate receptor 1 (Rattus norvegicus) (UniProt P19490); experiment: Negative allosteric modulation of recombinant rat GluA1 expressed in Xenopus laevis oocytes assessed as inhibition of glutamate-induced current response at 30 uM at -40 mV holding potential by two-electrode voltage clamp method relative to glutamate alone; format: cell-based
Sequence of Glutamate receptor 1 (Rattus norvegicus) (P19490 whole entry): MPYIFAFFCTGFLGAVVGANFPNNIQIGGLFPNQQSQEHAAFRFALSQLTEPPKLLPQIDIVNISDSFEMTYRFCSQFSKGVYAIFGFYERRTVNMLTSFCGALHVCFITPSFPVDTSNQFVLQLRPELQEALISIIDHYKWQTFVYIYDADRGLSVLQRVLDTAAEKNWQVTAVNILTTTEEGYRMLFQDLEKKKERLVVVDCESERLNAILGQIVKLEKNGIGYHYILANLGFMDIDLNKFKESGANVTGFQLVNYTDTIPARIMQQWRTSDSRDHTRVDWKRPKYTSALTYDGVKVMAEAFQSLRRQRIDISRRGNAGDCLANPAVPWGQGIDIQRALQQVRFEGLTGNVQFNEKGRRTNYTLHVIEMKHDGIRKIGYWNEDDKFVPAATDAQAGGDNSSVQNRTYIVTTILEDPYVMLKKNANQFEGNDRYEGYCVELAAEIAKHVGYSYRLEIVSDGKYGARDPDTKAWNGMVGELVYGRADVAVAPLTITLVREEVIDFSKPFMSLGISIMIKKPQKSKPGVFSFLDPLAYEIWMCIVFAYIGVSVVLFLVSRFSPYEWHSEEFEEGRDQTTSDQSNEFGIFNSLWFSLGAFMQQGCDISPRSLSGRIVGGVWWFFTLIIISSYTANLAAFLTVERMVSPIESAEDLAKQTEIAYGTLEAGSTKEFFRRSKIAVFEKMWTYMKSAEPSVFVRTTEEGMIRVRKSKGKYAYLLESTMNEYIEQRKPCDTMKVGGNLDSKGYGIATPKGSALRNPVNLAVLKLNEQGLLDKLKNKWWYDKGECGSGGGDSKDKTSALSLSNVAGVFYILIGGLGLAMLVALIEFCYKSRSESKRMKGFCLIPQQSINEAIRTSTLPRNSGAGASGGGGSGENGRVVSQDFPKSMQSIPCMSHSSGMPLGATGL
Procedure, shortened: (§2)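 Oocyte two-electrode voltage clamp at -40 mV holding. Test compound co-applied with agonist; response given as percent of the mean of control and recovery currents to agonist alone. Agonists: 100 µM glutamate (AMPA, kainate), 100 µM GABA (GABA receptors), 100 µM glycine (glycine receptor), 100 µM serotonin (5-HT3A), 9 µM ATP (P2X), 1 µM acetylcholine (nicotinic).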

[4] = species on record: Homo sapiens; experiment: Negative allosteric modulation of human GluA2 R607Q mutant expressed in Xenopus laevis oocytes assessed as inhibition of glutamate-induced current response at 30 uM at -40 mV holding potential by two-electrode voltage clamp method relative to glutamate alone; format: cell-based; procedure, shortened: as §2
[5] = system: Glutamate receptor 3 (Homo sapiens), P42263 [L513Y]; experiment: Negative allosteric modulation of human GluA3 L513Y mutant expressed in Xenopus laevis oocytes assessed as inhibition of glutamate-induced current response at 30 uM at -40 mV holding potential by two-electrode voltage clamp method relative to glutamate alone; format: cell-based; procedure, shortened: as §2
Sequence of Glutamate receptor 3 (Homo sapiens), P42263 [L513Y] (P42263 whole entry L513Y): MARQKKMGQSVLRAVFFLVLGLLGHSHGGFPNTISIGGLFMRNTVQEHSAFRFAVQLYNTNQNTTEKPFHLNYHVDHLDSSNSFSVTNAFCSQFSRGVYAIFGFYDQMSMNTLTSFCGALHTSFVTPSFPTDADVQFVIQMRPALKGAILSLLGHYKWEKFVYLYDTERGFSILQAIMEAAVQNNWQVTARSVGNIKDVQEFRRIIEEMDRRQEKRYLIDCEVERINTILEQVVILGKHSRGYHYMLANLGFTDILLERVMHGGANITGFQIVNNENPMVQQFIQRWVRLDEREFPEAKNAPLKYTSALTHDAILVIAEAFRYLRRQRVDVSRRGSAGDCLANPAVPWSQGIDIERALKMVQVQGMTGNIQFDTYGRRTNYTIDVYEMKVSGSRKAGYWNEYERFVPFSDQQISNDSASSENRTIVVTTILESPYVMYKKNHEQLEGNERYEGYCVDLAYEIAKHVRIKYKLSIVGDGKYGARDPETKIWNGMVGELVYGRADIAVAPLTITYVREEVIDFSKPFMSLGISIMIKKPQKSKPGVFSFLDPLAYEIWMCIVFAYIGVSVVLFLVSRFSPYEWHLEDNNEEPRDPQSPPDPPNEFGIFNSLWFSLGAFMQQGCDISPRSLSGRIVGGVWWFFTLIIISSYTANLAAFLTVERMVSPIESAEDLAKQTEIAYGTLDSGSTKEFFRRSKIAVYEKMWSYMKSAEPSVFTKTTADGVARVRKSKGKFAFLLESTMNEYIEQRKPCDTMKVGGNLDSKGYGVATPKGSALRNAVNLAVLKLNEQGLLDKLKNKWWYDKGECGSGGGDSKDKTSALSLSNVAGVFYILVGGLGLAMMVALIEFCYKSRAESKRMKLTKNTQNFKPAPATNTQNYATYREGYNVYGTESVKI

[6] = system: Glutamate receptor 4 (Homo sapiens), P48058 [L505Y]; experiment: Negative allosteric modulation of human GluA4 L505Y mutant expressed in Xenopus laevis oocytes assessed as inhibition of glutamate-induced current response at 30 uM at -40 mV holding potential by two-electrode voltage clamp method relative to glutamate alone; format: cell-based; procedure, shortened: as §2
Sequence of Glutamate receptor 4 (Homo sapiens), P48058 [L505Y] (P48058 whole entry L505Y): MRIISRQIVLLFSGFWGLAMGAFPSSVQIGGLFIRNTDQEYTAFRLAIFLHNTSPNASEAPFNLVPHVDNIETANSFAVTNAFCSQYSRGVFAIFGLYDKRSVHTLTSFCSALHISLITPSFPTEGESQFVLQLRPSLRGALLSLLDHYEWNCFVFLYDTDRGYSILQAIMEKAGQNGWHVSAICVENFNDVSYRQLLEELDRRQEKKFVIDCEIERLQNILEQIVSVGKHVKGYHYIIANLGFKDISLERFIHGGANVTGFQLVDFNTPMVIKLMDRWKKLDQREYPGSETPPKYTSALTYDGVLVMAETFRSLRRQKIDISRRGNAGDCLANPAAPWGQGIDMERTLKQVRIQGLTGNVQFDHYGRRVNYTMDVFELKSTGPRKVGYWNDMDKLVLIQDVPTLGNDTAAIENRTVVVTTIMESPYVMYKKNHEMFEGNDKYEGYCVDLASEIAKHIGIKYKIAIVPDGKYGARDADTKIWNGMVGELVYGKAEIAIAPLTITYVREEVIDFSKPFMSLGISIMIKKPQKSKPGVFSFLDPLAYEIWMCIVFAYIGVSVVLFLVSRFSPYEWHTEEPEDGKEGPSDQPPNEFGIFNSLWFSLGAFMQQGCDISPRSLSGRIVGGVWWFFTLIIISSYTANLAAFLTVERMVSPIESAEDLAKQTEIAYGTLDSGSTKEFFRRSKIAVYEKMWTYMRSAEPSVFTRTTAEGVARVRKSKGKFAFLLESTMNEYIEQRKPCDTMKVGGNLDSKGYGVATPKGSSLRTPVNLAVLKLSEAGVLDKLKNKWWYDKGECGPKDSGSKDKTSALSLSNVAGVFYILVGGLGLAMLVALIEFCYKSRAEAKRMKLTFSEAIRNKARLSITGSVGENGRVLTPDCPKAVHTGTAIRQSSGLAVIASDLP

[7] = biological target: Glutamate receptor ionotropic, kainate 2 (Rattus norvegicus) (UniProt P42260); experiment: Negative allosteric modulation of rat GluK2 expressed in Xenopus laevis oocytes assessed as inhibition of glutamate-induced current response at 30 uM at -40 mV holding potential in presence of concanavalin A by two-electrode voltage clamp method relative to glutamate alone; format: cell-based; procedure, shortened: as §2
Sequence of Glutamate receptor ionotropic, kainate 2 (Rattus norvegicus) (P42260 whole entry): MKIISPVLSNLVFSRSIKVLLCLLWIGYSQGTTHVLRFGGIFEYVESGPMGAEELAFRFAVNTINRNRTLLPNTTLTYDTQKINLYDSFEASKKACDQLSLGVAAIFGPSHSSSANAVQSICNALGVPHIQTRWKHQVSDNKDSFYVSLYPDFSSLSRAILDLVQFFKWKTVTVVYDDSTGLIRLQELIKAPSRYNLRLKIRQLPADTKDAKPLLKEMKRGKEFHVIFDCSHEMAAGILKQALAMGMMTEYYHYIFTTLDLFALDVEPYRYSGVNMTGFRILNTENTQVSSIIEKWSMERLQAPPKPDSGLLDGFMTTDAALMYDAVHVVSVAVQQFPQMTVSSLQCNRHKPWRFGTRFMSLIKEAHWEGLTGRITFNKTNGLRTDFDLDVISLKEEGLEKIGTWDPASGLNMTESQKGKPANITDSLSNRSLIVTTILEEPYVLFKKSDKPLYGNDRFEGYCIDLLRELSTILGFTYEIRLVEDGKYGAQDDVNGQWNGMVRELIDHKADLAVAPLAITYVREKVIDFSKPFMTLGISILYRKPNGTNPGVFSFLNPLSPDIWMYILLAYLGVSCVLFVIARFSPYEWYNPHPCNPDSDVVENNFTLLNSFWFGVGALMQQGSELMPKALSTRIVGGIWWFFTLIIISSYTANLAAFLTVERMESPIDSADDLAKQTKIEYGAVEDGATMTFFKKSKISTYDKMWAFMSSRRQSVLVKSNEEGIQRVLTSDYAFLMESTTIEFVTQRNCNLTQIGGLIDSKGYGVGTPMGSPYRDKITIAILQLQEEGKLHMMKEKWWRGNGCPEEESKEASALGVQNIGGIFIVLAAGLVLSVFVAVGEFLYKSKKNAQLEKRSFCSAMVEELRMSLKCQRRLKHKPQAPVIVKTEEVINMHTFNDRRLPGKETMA

[8] = species on record: Rattus norvegicus; experiment: Negative allosteric modulation of rat GABAA alpha1beta2gamma2S expressed in Xenopus laevis oocytes assessed as inhibition of GABA-induced current response at 30 uM at -40 mV holding potential by two-electrode voltage clamp method relative to GABA alone; format: cell-based; procedure, shortened: as §2
[9] = species on record: Rattus norvegicus; experiment: Negative allosteric modulation of rat GABAA rho expressed in Xenopus laevis oocytes assessed as inhibition of GABA-induced current response at 30 uM at -40 mV holding potential by two-electrode voltage clamp method relative to GABA alone; format: cell-based; procedure, shortened: as §2
[10] = biological target: T1, Glycine receptor subunit alpha-1 (Rattus norvegicus) (UniProt P07727); experiment: Negative allosteric modulation of rat glycine alpha1 expressed in Xenopus laevis oocytes assessed as inhibition of glycine-induced current response at 30 uM at -40 mV holding potential by two-electrode voltage clamp method relative to glycine alone; format: cell-based; procedure, shortened: as §2
T1 sequence (whole entry): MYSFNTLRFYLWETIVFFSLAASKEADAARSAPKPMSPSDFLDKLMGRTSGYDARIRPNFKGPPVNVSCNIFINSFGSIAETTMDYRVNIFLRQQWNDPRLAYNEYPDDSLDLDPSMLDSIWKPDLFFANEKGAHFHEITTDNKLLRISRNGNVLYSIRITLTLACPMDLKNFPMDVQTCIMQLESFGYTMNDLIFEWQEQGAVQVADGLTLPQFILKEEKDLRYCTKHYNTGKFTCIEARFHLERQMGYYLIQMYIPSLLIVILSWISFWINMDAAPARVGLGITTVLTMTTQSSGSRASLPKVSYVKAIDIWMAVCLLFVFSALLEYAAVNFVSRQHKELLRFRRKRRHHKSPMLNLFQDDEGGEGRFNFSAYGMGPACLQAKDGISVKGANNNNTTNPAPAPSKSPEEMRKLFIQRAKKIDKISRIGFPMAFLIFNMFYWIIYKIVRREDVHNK

[11] = biological target: T2, 5-hydroxytryptamine receptor 3A (Rattus norvegicus) (UniProt P35563); experiment: Negative allosteric modulation of rat 5HT3A expressed in Xenopus laevis oocytes assessed as inhibition of serotonin-induced current response at 30 uM at -40 mV holding potential by two-electrode voltage clamp method relative to serotonin alone; format: cell-based; procedure, shortened: as §2
T2 sequence (whole entry): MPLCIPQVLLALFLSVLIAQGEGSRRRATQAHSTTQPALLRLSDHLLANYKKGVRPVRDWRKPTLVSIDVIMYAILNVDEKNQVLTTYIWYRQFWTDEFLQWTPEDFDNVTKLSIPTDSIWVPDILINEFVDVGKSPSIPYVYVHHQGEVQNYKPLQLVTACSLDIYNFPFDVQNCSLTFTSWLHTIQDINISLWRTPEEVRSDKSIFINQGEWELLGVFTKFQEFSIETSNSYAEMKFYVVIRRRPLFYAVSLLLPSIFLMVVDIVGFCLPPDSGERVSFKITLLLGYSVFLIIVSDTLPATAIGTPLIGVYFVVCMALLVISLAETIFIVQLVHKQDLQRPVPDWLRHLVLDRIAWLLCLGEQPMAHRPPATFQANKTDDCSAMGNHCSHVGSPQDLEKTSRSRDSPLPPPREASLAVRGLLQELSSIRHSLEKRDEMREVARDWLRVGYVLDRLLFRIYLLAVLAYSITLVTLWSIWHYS

[12] = biological target: CHRNA1/CHRNB1/CHRNG/CHRND (Rattus norvegicus) (UniProt P25109+P25108+P25110+P18916); experiment: Negative allosteric modulation of rat alpha1betagammadelta nACHR expressed in Xenopus laevis oocytes assessed as inhibition of acetylcholine-induced current response at 30 uM at -40 mV holding potential by two-electrode voltage clamp method relative to acetylcholine alone; format: cell-based; procedure, shortened: as §2
[13] = biological target: T3, Ionotropic glutamate receptor NMDA 1/2D (Rattus norvegicus) (UniProt P35439+Q62645); experiment: Negative allosteric modulation of recombinant rat GluN1/GluN2D expressed in Xenopus laevis oocytes assessed as residual glutamate/glycine-induced current response at 10 uM at -40 mV holding potential by two-electrode voltage clamp method relative to glutamate/glycine
[14] = biological target: T4, Glutamate NMDA receptor; Grin1/Grin2c (Rattus norvegicus) (UniProt P35439+Q00961); experiment: Negative allosteric modulation of recombinant rat GluN1/GluN2C expressed in Xenopus laevis oocytes assessed as remaining glutamate/glycine-induced current response at 10 uM at -40 mV holding potential by two-electrode voltage clamp method relative to glutamate/glycine
[15] = biological target: T5, Glutamate NMDA receptor; Grin1/Grin2a (Rattus norvegicus) (UniProt P35439+Q00959); experiment: Negative allosteric modulation of recombinant rat GluN1/GluN2A expressed in Xenopus laevis oocytes assessed as residual glutamate/glycine-induced current response at 30 uM at -40 mV holding potential by two-electrode voltage clamp method relative to glutamate/glycine
[16] = biological target: T4, Glutamate NMDA receptor; Grin1/Grin2c (Rattus norvegicus); experiment: Negative allosteric modulation of recombinant rat GluN1/GluN2C expressed in Xenopus laevis oocytes assessed as inhibition of glutamate/glycine-induced current response at 30 uM at -40 mV holding potential by two-electrode voltage clamp method relative to glutamate/glycine; format: cell-based; settings: for residual activity: values are per cent of control; procedure, shortened: as §1
[17] = biological target: T3, Ionotropic glutamate receptor NMDA 1/2D (Rattus norvegicus); experiment: Negative allosteric modulation of recombinant rat GluN1/GluN2D expressed in Xenopus laevis oocytes assessed as inhibition of glutamate/glycine-induced current response at 30 uM at -40 mV holding potential by two-electrode voltage clamp method relative to glutamate/glycine; format: cell-based; settings: for residual activity: values are per cent of control; procedure, shortened: as §1
[18] = biological target: T4, Glutamate NMDA receptor; Grin1/Grin2c (Rattus norvegicus); experiment: Negative allosteric modulation of recombinant rat GluN1/GluN2C expressed in Xenopus laevis oocytes assessed as inhibition of glutamate/glycine-induced current response at saturated concentration at -40 mV holding potential by two-electrode voltage clamp method relative to glutamate/glycine; format: cell-based
Procedure, shortened: (§3)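 Hill fit of the composite concentration-response curve in oocytes, with agonist 100 µM glutamate plus 30 µM glycine. Residual response in saturating compound is either fixed at 0 or fitted. 8-16 oocytes from 2-3 frogs.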

[19] = biological target: T3, Ionotropic glutamate receptor NMDA 1/2D (Rattus norvegicus); experiment: Negative allosteric modulation of recombinant rat GluN1/GluN2D expressed in Xenopus laevis oocytes assessed as inhibition of glutamate/glycine-induced current response at saturated concentration at -40 mV holding potential by two-electrode voltage clamp method relative to glutamate/glycine; format: cell-based; procedure, shortened: as §3
[20] = biological target: T4, Glutamate NMDA receptor; Grin1/Grin2c (Rattus norvegicus); experiment: Potency index, ratio of NP11999 IC50 to test compound IC50 for negative allosteric modulation of recombinant rat GluN1/GluN2C expressed in Xenopus laevis oocytes assessed as inhibition of glutamate/glycine-induced current response; format: cell-based
[21] = biological target: T3, Ionotropic glutamate receptor NMDA 1/2D (Rattus norvegicus); experiment: Potency index, ratio of NP11999 IC50 to test compound IC50 for negative allosteric modulation of recombinant rat GluN1/GluN2D expressed in Xenopus laevis oocytes assessed as inhibition of glutamate/glycine-induced current response; format: cell-based
[22] = biological target: Glutamate NMDA receptor; Grin1/Grin2a (Rattus norvegicus, UniProt P35439+Q00959); experiment: Negative allosteric modulation of recombinant rat GluN1/GluN2A expressed in Xenopus laevis oocytes assessed as inhibition of glutamate/glycine-induced current response at -40 mV holding potential by two-electrode voltage clamp method; format: cell-based; procedure, shortened: as §1
[23] = biological target: T5, Glutamate NMDA receptor; Grin1/Grin2a (Rattus norvegicus); experiment: Negative allosteric modulation of recombinant rat GluN1/GluN2A expressed in Xenopus laevis oocytes assessed as remaining glutamate/glycine-induced current response at 6 uM at -40 mV holding potential by two-electrode voltage clamp method relative to glutamate/glycine

Row | SMILES | IC50 [1] | IC50 [2] | residual activity [16] | residual activity [17] | inhibition [18] | inhibition [19] | further results
1 | CCN(CC)C(=O)Oc1ccc(C(=O)Nc2cccc(C(=O)Nc3ccccc3)c2)cc1 | 8 µM | – | – | – | – | – | –
2 | CCN(CC)C(=O)Oc1ccc(C(=O)Nc2cccc3cc[nH]c23)cc1 | 2.2 µM | 3.7 µM | – | – | – | – | inhibition [3]: Active; inhibition [4]: Active; inhibition [5]: Active; inhibition [6]: Active; inhibition [7]: Active; inhibition [8]: Active; inhibition [9]: Active; inhibition [10]: inactive; inhibition [11]: inactive; inhibition [12]: inactive; residual activity [13]: 16%; residual activity [14]: 24%
3 | O=C(NCc1ccc(C(=O)NNC(=O)c2ccccc2)cc1)c1ccc(F)c(Cl)c1 | – | – | – | – | – | – | residual activity [15]: 102%
4 | CCN(CC)C(=O)Oc1ccc(C(=O)Nc2cccc(CNS(=O)(=O)c3ccccc3)c2)cc1 | 29 µM | 45 µM | 60% | 46% | 0% | 0% | –
5 | CCN(CC)C(=O)Oc1ccc(C(=O)Nc2ccc(CCNS(=O)(=O)c3ccccc3)cc2)cc1 | – | – | – | – | 0% | 0% | inhibition [16]: 23%; inhibition [17]: 33%
6 | CCN(CC)C(=O)Oc1ccc(C(=O)Nc2ccc(CCNS(=O)(=O)c3cccnc3)cc2)cc1 | 5.1 µM | 12 µM | 37% | 26% | 0% | 0% | –
7 | CCN(CC)C(=O)Oc1ccc(C(=O)Nc2cccc(CCNC(=O)c3ccccc3)c2)cc1 | 29 µM | 37 µM | 56% | 49% | – | – | residual activity [15]: 82%
8 | CCN(CC)C(=O)Oc1ccc(C(=O)Nc2ccc(C(=O)Nc3ccccc3)cc2)cc1 | > 100 µM | – | – | – | – | – | –
9 | CCN(CC)C(=O)Oc1ccc(C(=O)Nc2cccc(CNS(=O)(=O)c3cccnc3)c2)cc1 | 23 µM | 34 µM | 52% | 42% | 0% | 0% | –
10 | CCN(CC)C(=O)Oc1ccc(C(=O)Nc2ccccc2)cc1 | 5.8 to 6 µM | 8.6 µM | – | – | – | – | residual activity [13]: 37%; residual activity [14]: 49%
11 | CCN(CC)C(=O)Oc1ccc(C(=O)Nc2ccc(CNS(=O)(=O)c3cccnc3)cc2)cc1 | 24 µM | 35 µM | 58% | 45% | 0% | 0% | –
12 | CCN(CC)C(=O)Oc1ccc(C(=O)Nc2cccc(CCNS(=O)(=O)c3ccc(F)c(Cl)c3)c2)cc1 | 1.3 µM | 2.4 µM | 41% | 28% | 0% | 0% | Ratio IC50 [20]: < 6; Ratio IC50 [21]: < 6
13 | CCN(CC)C(=O)Oc1ccc(C(=O)Nc2cccc(CCNS(=O)(=O)c3cccnc3)c2)cc1 | 2.7 µM | 3.2 µM | 8.5% | 8.6% | 0% | 0% | Ratio IC50 [20]: < 6; Ratio IC50 [21]: < 6
14 | CCN(CC)C(=O)Oc1ccc(C(=O)Nc2ccc(CNS(=O)(=O)c3ccccc3)cc2)cc1 | 10 µM | 22 µM | 42% | 20% | 41% | 27% | –
15 | CCN(CC)C(=O)Oc1ccc(C(=O)Nc2ccc(CCNS(=O)(=O)c3ccc(F)c(Cl)c3)cc2)cc1 | – | – | – | – | 0% | 0% | inhibition [16]: 21%; inhibition [17]: 26%
16 | O=C(NNC(=O)c1ccc(CNS(=O)(=O)c2ccc(F)c(Cl)c2)cc1)c1ccccc1 | – | – | < 15% | < 15% | – | – | IC50 [22]: 0.17 µM; residual activity [13]: 88%; residual activity [23]: 5.1%; residual activity [14]: 95%
